The text below walks through data of publication PMC12707241 (RSC Chemical Biology, 2025).

Assay [1] has as its system SIRT5. The conditions noted are these: cited from earlier work.
For assay [2], the system named is SIRT5. The conditions noted are these: cited from earlier work. The source holds these as a separate data set.
Another assay deals with HEK293 cells. Description: Intracellular NAD+ level, HEK293 cells. The assay is classed as cell-based, human. The conditions noted are these: HEK293, 1 mM, 6 h. An outline of the steps:
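HEK293 cells (DMEM, 10% FBS, 37 °C, 5% CO2) incubated with 1 mM NR or NARH for 6 h. Harvested, counted by hemocytometer, pelleted, and extracted in ice-cold 7% perchloric acid (three vortex/ice-sonication cycles). NAD+ measured by enzymatic cycling assay. Three independent experiments ± SD; Student's t-test.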

The mark [3] stands for this setting: physiological NAM concentrations.

The structures appear in SMILES notation. Like-named read-outs stand apart in the source and are kept apart here.

As to `NC(=O)c1cccnc1` [NAM, nicotinamide], in the assay on SIRT5 [1] (setting [3]), the “effect on deacetylase activity of SIRT5” value is recorded as “negligible changes”. The “effect on desuccinylase activity of SIRT5” value in the assay on SIRT5 [2] (setting [3]) is reported as “potently inhibit”.

Take `NC(=O)c1ccc[n+]([C@@H]2O[C@H](CO)[C@@H](O)[C@H]2O)c1` [NR, nicotinamide riboside]: the “effect on deacetylase activity of SIRT5” value with SIRT5 [1] is “selectively activates”. Besides, the “intracellular NAD+ content” value in the assay with HEK293 cells is “nearly two-fold increase”. Also, the “effect on desuccinylase activity of SIRT5” value in the assay on SIRT5 [2] is “negligible changes”.
